Measurements published in ChEMBL document CHEMBL1156002, “Synthesis, Raman, FT-IR, NMR spectroscopic characterization, antimicrobial activity, cytotoxicity and DNA binding of new mixed aza-oxo-thia macrocyclic compounds” (2009).
Converted amounts (≈) assume the structure as drawn. The source made the active and inactive calls. The calls are words filed in the database; no cut-off is given here.

How the values were obtained:
[1] = test system: Escherichia coli; assay: Antibacterial activity against Escherichia coli ATCC 11230 after 24 hrs by broth micro dilution method; format: functional; conditions: ATCC 11230, 24 h
[2] = test system: Staphylococcus aureus; assay: Antibacterial activity against Staphylococcus aureus ATCC 6538 after 24 hrs by broth micro dilution method; format: functional; conditions: ATCC 6538, 24 h
[3] = test system: Klebsiella pneumoniae; assay: Antibacterial activity against Klebsiella pneumoniae UC57 after 24 hrs by broth micro dilution method; format: functional; conditions: UC57, 24 h
[4] = test system: Micrococcus luteus; assay: Antibacterial activity against Micrococcus luteus La 2971 after 24 hrs by broth micro dilution method; format: functional; conditions: La 2971, 24 h
[5] = test system: Listeria monocytogenes; assay: Antibacterial activity against Listeria monocytogenes ATCC 15313 after 24 hrs by broth micro dilution method; format: functional; conditions: ATCC 15313, 24 h
[6] = test system: Kluyveromyces marxianus; assay: Antifungal activity against Kluyveromyces fragilis NRRL 2415 after 24 hrs by broth micro dilution method; format: functional; conditions: NRRL 2415, 24 h
Summary of the method: (§1)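 Broth microdilution was run in cation-adjusted Mueller Hinton Broth. Compounds were dissolved in DMSO at 2 mg mL^-1 and serially diluted two-fold. Yeast precultures were grown in Malt Extract Broth for 48 h. The final inoculum was about 10⁶ cfu mL^-1, and plates were incubated at 37 °C for 24 h. The MIC was read from this series.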

[7] = test system: Rhodotorula mucilaginosa; assay: Antifungal activity against Rhodotorula rubra DSM 70403 after 24 hrs by broth micro dilution method; format: functional; conditions: DSM 70403, 24 h; summary of the method: as §1
[8] = test system: Hanseniaspora guilliermondii; assay: Antifungal activity against Hanseniaspora guilliermondii DSM 3432 after 24 hrs by broth micro dilution method; format: functional; conditions: DSM 3432, 24 h; summary of the method: as §1
[9] = Cytotoxicity against human 23132/87 cells assessed as cell viability at 0.1 uM after 24 hrs by MTT assay; format: functional; conditions: 23132-87, 24 h, read-out: Activity
Summary of the method: (§2)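 Cells were seeded at 3.10³–5.10³ per well in RPMI 1640 with 10% FBS, 4 mM L-glutamine and penicillin/streptomycin, then held 24 h at 37 °C under 5% CO₂. Ligands (DMSO, final 0.5% v/v) were added at 0.1–100 for 24 or 48 h. MTT was added for 4 h and dissolved in 50% DMF/5% SDS. A570 was read, and cytotoxicity was calculated as 100×(OD treated/OD untreated).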

[10] = Cytotoxicity against human 23132/87 cells assessed as cell viability at 1 uM after 24 hrs by MTT assay; format: functional; conditions: 23132-87, 24 h, read-out: Activity; summary of the method: as §2
[11] = Cytotoxicity against human 23132/87 cells assessed as cell viability at 100 uM after 24 hrs by MTT assay; format: functional; conditions: 23132-87, 24 h, read-out: Activity; summary of the method: as §2
[12] = Cytotoxicity against human 23132/87 cells assessed as cell viability at 100 uM after 48 hrs by MTT assay; format: functional; conditions: 23132-87, 48 h, read-out: Activity; summary of the method: as §2
[13] = test system: A549; assay: Cytotoxicity against human A549 cells assessed as cell viability at 1 uM after 24 hrs by MTT assay; format: functional; conditions: A549, 24 h, read-out: Activity; summary of the method: as §2
[14] = test system: A549; assay: Cytotoxicity against human A549 cells assessed as cell viability at 10 uM after 24 hrs by MTT assay; format: functional; conditions: A549, 24 h, read-out: Activity; summary of the method: as §2
[15] = test system: A549; assay: Cytotoxicity against human A549 cells assessed as cell viability at 100 uM after 24 hrs by MTT assay; format: functional; conditions: A549, 24 h, read-out: Activity; summary of the method: as §2
[16] = test system: A549; assay: Cytotoxicity against human A549 cells assessed as cell viability at 0.1 uM after 48 hrs by MTT assay; format: functional; conditions: A549, 48 h, read-out: Activity; summary of the method: as §2
[17] = test system: A549; assay: Cytotoxicity against human A549 cells assessed as cell viability at 1 uM after 48 hrs by MTT assay; format: functional; conditions: A549, 48 h, read-out: Activity; summary of the method: as §2
[18] = test system: A549; assay: Cytotoxicity against human A549 cells assessed as cell viability at 10 uM after 48 hrs by MTT assay; format: functional; conditions: A549, 48 h, read-out: Activity; summary of the method: as §2
[19] = test system: A549; assay: Cytotoxicity against human A549 cells assessed as cell viability at 100 uM after 48 hrs by MTT assay; format: functional; conditions: A549, 48 h, read-out: Activity; summary of the method: as §2
[20] = test system: 23132-87; assay: Induction of apoptosis in human 23132/87 cells assessed as DNA fragmentation at 100 uM after 24 hrs by DNA fragmentation assay; format: functional, cell-based
Summary of the method: (§3)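 10 × 10⁴ cells were seeded in 6-well plates and treated with ligand for 24 h. Cells were then collected and washed in PBS, and DNA was extracted with a kit. Extracts were run on 1.5% agarose alongside a 100 bp marker, an untreated control and DMSO-treated controls, and ladders were visualized under UV.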

[21] = test system: A549; assay: Induction of apoptosis in human A549 cells assessed as DNA fragmentation at 100 uM after 24 hrs by DNA fragmentation assay; format: functional, cell-based; summary of the method: as §3
[22] = test system: 23132-87; assay: Induction of apoptosis in human 23132/87 cells assessed as change in nuclear appearance at 100 uM after 24 hrs by hoechst nuclear staining; format: functional, cell-based
Summary of the method: (§4)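 Cells grown in 6-well plates were treated for 24 h, washed three times in PBS and fixed in ice-cold methanol for 10 min. They were stained with Hoechst 33258 for 5 min, destained in double-distilled water for 5 min and examined by fluorescence microscopy. Untreated and DMSO-treated cells served as controls.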

[23] = test system: A549; assay: Induction of apoptosis in human A549 cells assessed as change in nuclear appearance at 100 uM after 24 hrs by hoechst nuclear staining; format: functional, cell-based; summary of the method: as §4
[24] = test system: Calf thymus DNA; assay: Binding affinity to calf thymus DNA assessed as change in electromagnetic spectrum at 500 uM by UV-vis spectroscopy; format: nucleic-acid assay; conditions: Bos taurus
Summary of the method: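 CT-DNA was prepared in ddH₂O and judged protein-free by an A260/A280 ratio of 1.8:1. UV–visible absorption spectra of the DNA solution were recorded without ligand and with increasing ligand amounts.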

[25] = test system: Escherichia coli; assay: Antibacterial activity against Escherichia coli ATCC 11230 after 24 hrs by agar disk diffusion assay; format: functional
Summary of the method: (§5)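 Disk diffusion with sterile 6 mm discs loaded with DMSO solutions of the test agents and placed on inoculated agar. Bacteria were pre-grown in Nutrient Broth at 30 °C for 24 h, and plates were incubated at 35 °C for 24 h. Each plate carried a reference antibiotic disc matched to the organism, and a DMSO-only solvent control was run.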

[26] = test system: Klebsiella pneumoniae; assay: Antibacterial activity against Klebsiella pneumoniae UC57 after 24 hrs by agar disk diffusion assay; format: functional; summary of the method: as §5
[27] = test system: Bacillus cereus; assay: Antibacterial activity against Bacillus cereus ATCC 7064 after 24 hrs by agar disk diffusion assay; format: functional; summary of the method: as §5
[28] = test system: Micrococcus luteus; assay: Antibacterial activity against Micrococcus luteus La 2971 after 24 hrs by agar disk diffusion assay; format: functional; summary of the method: as §5
[29] = test system: Proteus vulgaris; assay: Antibacterial activity against Proteus vulgaris ATCC 8427 after 24 hrs by agar disk diffusion assay; format: functional; summary of the method: as §5
[30] = test system: Mycolicibacterium smegmatis; assay: Antibacterial activity against Mycobacterium smegmatis CCM 2067 after 24 hrs by agar disk diffusion assay; format: functional; summary of the method: as §5
[31] = test system: Listeria monocytogenes; assay: Antibacterial activity against Listeria monocytogenes ATCC 15313 after 24 hrs by agar disk diffusion assay; format: functional; summary of the method: as §5
[32] = test system: Pseudomonas aeruginosa; assay: Antibacterial activity against Pseudomonas aeruginosa ATCC 27853 after 24 hrs by agar disk diffusion assay; format: functional; summary of the method: as §5
[33] = test system: Rhodotorula mucilaginosa; assay: Antifungal activity against Rhodotorula rubra DSM 70403 after 72 hrs by agar disk diffusion assay; format: functional
Summary of the method: (§6)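 Sterile 6 mm paper discs were loaded with ligand solution freshly prepared in DMSO and placed on inoculated agar. The inoculum came from broth cultures: bacteria in Nutrient Broth at 30 °C for 24 h, yeasts in Malt Extract Broth for 48 h. Plates were incubated at 35 °C for 24 h (bacteria) or 25 °C for 72 h (yeasts). A DMSO solvent control and a reference antibiotic disc were included on each plate.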

[34] = test system: Debaryomyces hansenii; assay: Antifungal activity against Debaryomyces hansenii DSM 70238 after 72 hrs by agar disk diffusion assay; format: functional; summary of the method: as §6

Compound `O=C1CSSCC(=O)Nc2nc(nc(-c3ccccc3)n2)NC(=O)CSSCC(=O)Nc2nc(nc(-c3ccccc3)n2)N1` has an MIC [1] of 25 mg/L (≈ 37.5 µM), an MIC [2] of 12.5 mg/L (≈ 18.7 µM) and an MIC [3] of 6.25 mg/L (≈ 9.37 µM). For the same compound, the MIC [4] was 3.12 mg/L (≈ 4.69 µM), the MIC [5] was 25 mg/L (≈ 37.5 µM) and the MIC [6] was 1.56 mg/L (≈ 2.34 µM). For the same compound, the MIC [7] was 3.12 mg/L (≈ 4.69 µM), the MIC [8] was 1.56 mg/L (≈ 2.34 µM) and the viability at 0.1 µM [9] was greater than 86%. For the same compound, the viability at 1 µM [10] was greater than 86%, the viability at 100 µM [11] was greater than 86% and the viability at 100 µM [12] was greater than 86%. The viability at 1 µM [13] was greater than 86%, the viability at 10 µM [14] was greater than 86% and the viability at 100 µM [15] was greater than 86%. For the same compound, the viability at 0.1 µM [16] was greater than 86%, the viability at 1 µM [17] was greater than 86% and the viability at 10 µM [18] was greater than 86%. The viability at 100 µM [19] was greater than 86%, the Activity [20] was “inactive” and the Activity [21] was “inactive”. For the same compound, the Activity [22] was “inactive”, the Activity [23] was “inactive” and the Activity [24] was “inactive”. For the same compound, the “inhibition zone (IZ)” value [25] was 10 mm, the “inhibition zone (IZ)” value [26] was 15 mm and the “inhibition zone (IZ)” value [27] was 17 mm. The “inhibition zone (IZ)” value [28] was 18 mm, the “inhibition zone (IZ)” value [29] was 11 mm and the “inhibition zone (IZ)” value [30] was 10 mm. For the same compound, the “inhibition zone (IZ)” value [31] was 10 mm, the “inhibition zone (IZ)” value [32] was 11 mm and the “inhibition zone (IZ)” value [33] was 18 mm. The “inhibition zone (IZ)” value [34] was 21 mm.
